Data on 4 molecules can be found in ChEMBL document CHEMBL1124204, “Thiophene systems. 9. Thienopyrimidinedione derivatives as potential antihypertensive agents” (1988).

In experiment [1] the test system is Rattus norvegicus. Nature of the experiment: Evaluated for blood pressure lowering activity in spontaneously hypertensive rats (maximum change of systolic blood pressure (SBP)) at a dose of 0.5 mg/kg. The experiment is classed as functional, Artery. In a few lines: (§1)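 Adult male SHR, conscious, restrained in a chamber at 32 °C. SBP measured indirectly by tail cuff with a pneumatic pulse transducer. After baseline, groups of 4–6 received a single oral gavage dose or vehicle (0.5% methylcellulose). SBP was read at 0.5, 1, 2, 3 and 4 h, and the maximum SBP change ± SEM was reported against the vehicle effect.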

Experiment [2] has as its system Rattus norvegicus. Put plainly: Time to peak fall in systolic blood pressure in spontaneously hypertensive rats after oral administration of 0.5 mg/kg of the compound.
Experiment [3] is filed under the species Rattus norvegicus. Put plainly: Peroral dose required to produce a 50 mmHg drop in systolic blood pressure (SBP) in the spontaneously hypertensive rats. The settings on record: Artery, po. The experiment is classed as functional. In a few lines: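 Adult male SHR, conscious, tail-cuff indirect SBP at 32 °C. Groups of 4–6 were given single oral gavage doses of 0.5–20 mg/kg in 0.5% methylcellulose, with SBP followed over 4 h. The dose giving a 50 mmHg SBP fall (ED50SBP, mg/kg po) was calculated by regression analysis with 95% fiducial limits; n = animals tested.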

The test system of experiment [4] is Canis familiaris. Nature of the experiment: Intravenous dose required to produce a 20-fold rightward shift in the phenylephrine dose-response curve in the dog. The experiment is classed as functional, Canis lupus familiaris. Summed up: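 Mongrel dogs, anesthetized and bilaterally vagotomized. Mean arterial pressure was recorded via carotid cannula, and drug was given iv through the jugular vein. Phenylephrine dose–response curves were run before and after antagonist. The iv dose (μg/kg) producing a 20-fold rightward shift (DR20) was calculated; n = animals tested.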

The test system of experiment [5] is Rattus norvegicus. Nature of the experiment: Intravenous dose required to produce a 50% inhibition of the phenylephrine pressor response in the spontaneously hypertensive rats. The experiment is classed as functional. Summed up: (§2)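 Adult male SHR, anesthetized and bilaterally vagotomized. A carotid artery was cannulated for mean arterial pressure and a jugular vein for iv dosing. Phenylephrine pressor responses were measured before and after antagonist. The iv dose (μg/kg) giving 50% inhibition of the pressor response (ED50) was reported with fiducial limits.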

Experiment [6] deals with Rattus norvegicus. Put plainly: Time to reach peak blood pressure lowering effect in spontaneously hypertensive rats after oral administration of 20 mg/kg of the compound.
Experiment [7] deals with Rattus norvegicus. Nature of the experiment: Evaluated for blood pressure lowering activity in spontaneously hypertensive rats (maximum change of systolic blood pressure (SBP)) at a dose of 20 mg/kg. The experiment is classed as functional, Artery. In a few lines:
as §1

For experiment [8], the system named is Rattus norvegicus. Put plainly: Evaluated for blood pressure lowering activity in the conscious spontaneously hypertensive rats (SHR) (time to peak (h)) at a dose of 1.25 mg/kg. The class given is functional. Summed up: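 Conscious adult male SHR in restrainers at 32 °C, with tail-cuff and pulse-transducer SBP recording. Groups of 4–6 got a single gavage dose in 0.5% methylcellulose or vehicle alone. SBP was sampled at 0.5, 1, 2, 3 and 4 h post-dose, and the time (h) at which the peak SBP change occurred was recorded.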

Experiment [9] deals with Rattus norvegicus. Nature of the experiment: Evaluated for blood pressure lowering activity in spontaneously hypertensive rats (maximum change of systolic blood pressure (SBP)) at a dose of 1.25 mg/kg. The class given is functional, Artery. In a few lines: as §1
For experiment [10], the system named is Rattus norvegicus. Put plainly: Intravenous dose required to produce 50% inhibition of the phenylephrine pressor response in the spontaneously hypertensive rats. The experiment is classed as functional. In a few lines:
as §2

Consider `COc1ccccc1N1CCN(CCn2c(=O)[nH]c3cscc3c2=O)CC1.Cl`, for which the “Delta SBP” value in [1] is given as -83 mmHg. The same molecule yielded a Time in experiment [2] of 0.5 h. Moreover, the 50% effective dose (ED50) turned out to be 0.21 mg/kg in [3] and 0.0017 mg/kg in experiment [5]. In experiment [4], the DR20 is 3 µg/kg.
`COc1cccc(N2CCN(CCn3c(=O)[nH]c4cscc4c3=O)CC2)c1` registered a Time in experiment [6] of 0.5 h. The “Delta SBP” value in experiment [7] is recorded as -52 mmHg.
In experiment [8], `COc1ccccc1N1CCN(CCn2c(=O)[nH]c3ccccc3c2=O)CC1` registered a Time of 0.5 h. For the same molecule, the ED50 amounted to 0.54 mg/kg in experiment [3] and 0.0033 mg/kg in experiment [5]. The “Delta SBP” value in experiment [9] was -54 mmHg. Moreover, the DR20 in [4] is 10 µg/kg.
For the molecule `COc1cc2nc(N3CCN(C(=O)c4ccco4)CC3)nc(N)c2cc1OC` [PRAZOSIN], the ED50 in [10] came out at 0.0104 mg/kg; in experiment [3], 0.22 mg/kg. This molecule also displayed a Time in [8] of 0.5 h. Further, the “Delta SBP” value in experiment [9] is on record as -60 mmHg. The DR20 in [4] was 300 µg/kg.

By ED50 is commonly meant the midpoint of the dose-response relation. A higher ED50 goes with a need for a large dose.
